Test results as given in ChEMBL document CHEMBL4368901 (J Med Chem, 2019).
pIC50: −log10 of the molar value. Calls of active or inactive are those of the source. The calls are words filed in the database; no cut-off is given here.

Assays:
H22 [1] = assay: Antiproliferative activity against mouse H22 cells after 5 days by EZMTT reagent-based assay; format: functional, cell-based; conditions: H22, 120 h
[2] = Drug level in tumor of mouse H22 cells transplanted ICR mouse at 10 mg/kg, sc administered once daily for 10 consecutive days by HPLC analysis; format: ADME, organism-based, Neoplasm; conditions: in vivo
In short: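 Compound accumulation was measured in end-point tumours from H22-bearing ICR mice after once-daily subcutaneous 10 mg/kg dosing, 10 injections. Tumour content was analysed by HPLC.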

CAKI-1 [3] = assay: Antiproliferative activity against human Caki1 cells after 5 days by EZMTT reagent-based assay relative to control; format: functional
[4] = Inhibition of GDH (unknown origin) using NADP+ and glutamate as substrate preincubated for 0.5 hrs followed by substrate addition and measured after 1 hr by EZMTT reagent-based UV-Vis absorbance assay; parameters: species or system Homo sapiens
HCT-116 [5] = assay: Antiproliferative activity against human HCT116 cells after 5 days by EZMTT reagent-based assay relative to control; format: functional
[6] = Retention time of compound in mouse liver microsomes at 50 uM by LC-MS/MS analysis; format: ADME, Microsome
A549 [7] = assay: Antiproliferative activity against human A549 cells after 5 days by EZMTT reagent-based assay; format: functional, cell-based; conditions: A549, 120 h
A549 [8] = assay: Antiproliferative activity against human A549 cells after 5 days by EZMTT reagent-based assay relative to control; format: functional
HCT-116 [9] = assay: Antitumor activity against human HCT116 cells xenografted in nude mouse assessed reduction in tumor weight at 10 mg/kg, […] relative to control; format: functional; parameters: scale not given: the % may be the effect or the level left
HCT-116 [10] = assay: Antiproliferative activity against human HCT116 cells after 5 days by EZMTT reagent-based assay; format: functional, cell-based; conditions: HCT-116, 120 h
H22 [11] = assay: Antiproliferative activity against mouse H22 cells after 5 days by EZMTT reagent-based assay relative to control; format: functional
[12] = Metabolic stability in mouse liver microsomes at 50 uM after 4 hrs in presence of NADPH by HPLC analysis; format: ADME, Microsome; conditions: read-out: Stability
In short: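 Compound was incubated with mouse liver microsomes for 4 h, with coumarin as the control. The remaining level was quantified by HPLC using UV absorbance at 254 nm.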

[13] = Metabolic stability in ICR mouse blood after 2 hrs by HPLC analysis; format: ADME, tissue-based
In short: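 Compound was incubated in blood for 2 h and its remaining concentration was quantified by HPLC.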

H22 [14] = assay: Antitumor activity against mouse H22 cells transplanted in ICR mouse assessed as reduction in tumor size at 10 mg/kg, sc administered once daily for 10 consecutive days relative to control; format: functional, organism-based
In short: (§1)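 H22 liver cancer model in young SPF ICR mice, n=10 per group. Compound given subcutaneously once daily at 10 mg/kg, 10 injections; the control group received N.S. End-point tumour size and weight, body weight and survival were recorded. Treated groups were compared with control by unpaired t test.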

A549 [15] = assay: Induction of ROS generation in human A549 cells at 10 uM after 12 hrs by DCFH-DA staining-based fluorescence microscopic analysis; format: functional, cell-based
In short: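 A549 cells were seeded at 10000 per well and exposed to compound at 0, 3 or 10 µM for 12 h. ROSUP at 100 µg/ml served as the positive control, alongside untreated cells. ROS was then assessed.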

CAKI-1 [16] = assay: Antiproliferative activity against human Caki1 cells after 5 days by EZMTT reagent-based assay; format: functional, cell-based; conditions: CAKI-1, 120 h
HCT-116 [17] = assay: Antitumor activity against human HCT116 cells xenografted in nude mouse assessed induction of tumor necrosis at 10 mg/kg, […] by hematoxylin and eosin staining-based assay; format: functional, organism-based
H22 [18] = assay: Antitumor activity against mouse H22 cells transplanted in ICR mouse assessed as increase in mouse survival at 10 mg/kg, sc administered once daily for 10 consecutive days relative to control; format: functional, organism-based
H22 [19] = assay: Antitumor activity against mouse H22 cells transplanted in ICR mouse assessed as reduction in tumor weight at 10 mg/kg, sc administered once daily for 10 consecutive days relative to control; format: functional; in short: as §1
HCT-116 [20] = assay: Antitumor activity against human HCT116 cells xenografted in nude mouse assessed reduction in tumor weight at 10 mg/kg, sc administered for 14 consecutive days; format: functional, organism-based
In short: (§2)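 HCT116 xenografts in young SPF nude mice, n=6 per group. Compound given at 10 mg/kg subcutaneously, […]; the control group received N.S. End-point tumour weight, tumour growth and body weight were recorded. End-point tumours were H&E stained to assess tissue damage. Weights were compared by unpaired t test.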

[21] = Drug metabolism mouse liver microsomes assessed as metabolite formation due to loss of terminal pyridine and oxygen at 50 uM by LC-MS/MS analysis; format: ADME, Microsome
HCT-116 [22] = assay: Antitumor activity against human HCT116 cells xenografted in nude mouse assessed reduction in tumor size at 10 mg/kg, sc administered for 14 consecutive days; format: functional, organism-based; in short: as §2

| SMILES | pIC50 (H22 [1]) | Imax (CAKI-1 [3]) [%] | pIC50 [4] | Imax (HCT-116 [5]) [%] | Retention_time [6] [min] | Imax (A549 [8]) [%] | pIC50 (HCT-116 [10]) | Imax (H22 [11]) [%] | remaining at 4 h, 50 µM [12] [%] | Stability [13] | Activity (H22 [14]) | Activity (A549 [15]) | Activity (HCT-116 [17]) | also measured |
| --- | --- | --- | --- | --- | --- | --- | --- | --- | --- | --- | --- | --- | --- | --- |
| O=C(Cc1cccc(OC(F)(F)F)c1)Nc1ccc(CCCCc2nnc(NC(=O)Cc3ccccn3)[se]2)nn1 | 5.17 | 89 | < 4.89 | 90 | 8.2 | 82 | 8.05 | 75 | 50 | Stable | Active | Active | Active | Drug uptake [2]: Active; pIC50 (A549 [7]): 7.77; Activity (HCT-116 [9]): 40%; pIC50 (CAKI-1 [16]): 7.72; Activity (H22 [18]): Active |
| O=C(Cc1cccc(OC(F)(F)F)c1)Nc1ccc(CCCCc2nnc(NC(=O)Cc3ccccn3)s2)nn1 | < 5.00 | 88 | < 4.89 | 90 | 7.97 | 82 | 7.55 | 44 | 46 | Stable | Active | Active | Active | Activity (H22 [19]): Active; Activity (HCT-116 [20]): Active; Drug metabolism [21]: Metabolite_Detected; Activity (HCT-116 [22]): Active |
